Data on eleven compounds can be found in ChEMBL document CHEMBL1157849, “The influence of the aziridinyl substituent of benzimidazoles and benzimidazolequinones on toxicity towards normal and Fanconi anaemia cells” (Eur J Med Chem, 2010).

Assay [1] is described as follows: Cytotoxicity against human GM00637 cells after 24 hrs by MTT assay. In kind it is cell-based. The note with it: GM00637, 24 h. In short, it runs like this: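 Cells seeded at 10,000 per well and left 48 h to adhere, then exposed to test solutions in DMSO (2.5% final) for 24 h at 37 °C under humidified 5% CO₂. MTT read-out at 550 nm with 690 nm reference. Viability is expressed as percent of DMSO-only control. IC50 is the concentration reducing mean viability to 50% of control, estimated by nonlinear regression of dose-response curves.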

A further assay has as its system PD20i. As to the kind of experiment: Cytotoxicity against FANCD2-deficient human PD20i cells at 0.001 uM after 24 hrs by MTT assay. In kind it is functional, cell-based. In short, it runs like this:
(§1)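 PD20i and PD20:RV human fibroblasts grown in alpha-MEM with 15% uninactivated FBS, penicillin–streptomycin, 2 mM L-glutamine, 37 °C, 5% CO₂. Cells seeded at 10,000/well, both lines in parallel on the same plate, adhered 48 h. Compound added in DMSO (2.5% final), 24 h at 37 °C. MTT read at 550 nm (690 nm reference). Viability as % of DMSO-only control, mean of at least three independent experiments.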
Background: Tetrazolium dyes change colour on reduction, which living cells bring about.

The next assay is filed under the species Homo sapiens. As to the kind of experiment: Cytotoxicity against wild type FANCD2 expressing human PD20:RV cells at 0.001 uM after 24 hrs by MTT assay. In kind it is functional, cell-based. In short, it runs like this:
as §1

Active and inactive are the calls of the source. The rule behind the calls is not given here.

In general, IC50 refers to the midpoint of a concentration-inhibition curve. A lower IC50 goes with inhibition by little substance. The compound `COC1=CC(=O)c2c(nc3n2CCCCC3)C1=O` came in with an IC50 in assay [1] above 1500 nM.
Consider `O=C1C=CC(=O)c2c1ncn2C[C@@H]1CN1C(c1ccccc1)(c1ccccc1)c1ccccc1` (stereo not given in full), for which it took 150 nM to reach half-maximal inhibition in assay [1] (IC50). In addition, the result with PD20i was Active.
Regarding `CO[C@@]12[C@H](COC(N)=O)C3=C(C(=O)C(C)=C(N)C3=O)N1C[C@@H]1N[C@@H]12` [MITOMYCIN], inhibition in assay [1] was half-maximal at 900 nM (IC50).
As to `O=C1C(N2CC2)=CC(=O)c2c1nc1n2CCC1`, in assay [1], the midpoint of inhibition, the IC50, lay at 290 nM. Moreover, the outcome in the assay listed under Homo sapiens and in the assay on PD20i was Active.
Regarding `CCn1cnc2c(OC)ccc(OC)c21`, the IC50 in assay [1] was above 10000 nM.
The same measure, in the same setting: the result for `O=C1C(N2CC2)=CC(=O)c2c1nc1n2CCCCC1` reads 560 nM.
In assay [1], `CCn1cnc2c1C(=O)C=CC2=O` returned an IC50 of 580 nM.
In assay [1], `COC1=CC(=O)c2c(nc3n2CCCC3)C1=O` came in with an IC50 above 1500 nM.
Same read-out and setting: the result for `O=C1C(N2CC2)=CC(=O)c2c1nc1n2CCCC1` reads 1060 nM; that for `COc1ccc(OC)c2c1ncn2C[C@@H]1CN1C(c1ccccc1)(c1ccccc1)c1ccccc1` (stereo not given in full), 1260 nM.
On to `COC1=CC(=O)c2c(nc3n2CCC3)C1=O`, for which the IC50 in assay [1] was determined as 360 nM. Also, the outcome with PD20i was inactive.
